Measurements taken from ChEMBL document CHEMBL4118034, “Orbicularisine: A Spiro-Indolothiazine Isolated from Gills of the Tropical Bivalve Codakia orbicularis” (J Nat Prod, 2017).
The source made the active and inactive calls. The calls are words filed in the database; no cut-off is given here.

Legend:
[1] = target: Receptor-interacting serine/threonine-protein kinase 3 (Homo sapiens) (UniProt Q9Y572); experiment: Inhibition of human RIPK3 assessed as residual activity at 16 uM relative to control
Leishmania donovani = experiment: Inhibition of Leishmania donovani TLK assessed as residual activity at 16 uM relative to control
Streptococcus pneumoniae = experiment: Antibacterial activity against Streptococcus pneumoniae ATCC 49619 at 2 to 256 ug/ml measured after 24 hrs; assay type: functional, organism-based
Outline: (§1)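 Stock: 2.7 mg compound in 100 µL DMSO, then diluted with 900 µL distilled water. Working solutions at 256, 128, 64, 32, 16, 8, 4 and 2 µg/mL; 20 µL of each went into 178 µL Mueller-Hinton broth. Inoculum: 2 µL overnight culture at 0.5 McFarland (1.5*10⁸ CFU/mL). Controls: DMSO–water growth and sterility. Incubation 24 h at 37 °C; wells scored by eye as clear or turbid.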

HCT-116 = experiment: Cytotoxicity against human HCT116 cells up to 100 uM; assay type: functional, cell-based
[2] = target: T1, Putative casein kinase I (Leishmania major) (UniProt O96999); experiment: Inhibition of Leishmania major CK1 assessed as residual activity at 16 uM relative to control
T1 sequence (whole entry): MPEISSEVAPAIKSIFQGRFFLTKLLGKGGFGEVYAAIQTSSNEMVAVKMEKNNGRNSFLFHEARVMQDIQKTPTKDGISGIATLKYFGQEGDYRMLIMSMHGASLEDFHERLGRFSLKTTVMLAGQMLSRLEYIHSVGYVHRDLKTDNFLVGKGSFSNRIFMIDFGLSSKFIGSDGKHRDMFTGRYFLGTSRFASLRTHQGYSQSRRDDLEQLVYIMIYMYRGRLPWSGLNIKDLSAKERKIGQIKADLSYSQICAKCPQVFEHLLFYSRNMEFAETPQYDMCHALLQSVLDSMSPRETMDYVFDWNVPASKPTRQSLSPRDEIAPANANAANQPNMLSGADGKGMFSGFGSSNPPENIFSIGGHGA

Pseudomonas aeruginosa = experiment: Antibacterial activity against Pseudomonas aeruginosa ATCC […] at 2 to 256 ug/ml measured after 24 hrs; assay type: functional, organism-based; outline: as §1
[3] = target: CDK2/Cyclin A2 (Homo sapiens) (UniProt P24941+P20248); experiment: Inhibition of human CDK2/Cyclin A assessed as residual activity at 16 uM relative to control; assay type: protein-complex assay
[4] = target: T2, Serine/threonine-protein kinase haspin (Homo sapiens) (UniProt Q8TF76); experiment: Inhibition of human haspin assessed as residual activity at 16 uM relative to control
T2 sequence (whole entry): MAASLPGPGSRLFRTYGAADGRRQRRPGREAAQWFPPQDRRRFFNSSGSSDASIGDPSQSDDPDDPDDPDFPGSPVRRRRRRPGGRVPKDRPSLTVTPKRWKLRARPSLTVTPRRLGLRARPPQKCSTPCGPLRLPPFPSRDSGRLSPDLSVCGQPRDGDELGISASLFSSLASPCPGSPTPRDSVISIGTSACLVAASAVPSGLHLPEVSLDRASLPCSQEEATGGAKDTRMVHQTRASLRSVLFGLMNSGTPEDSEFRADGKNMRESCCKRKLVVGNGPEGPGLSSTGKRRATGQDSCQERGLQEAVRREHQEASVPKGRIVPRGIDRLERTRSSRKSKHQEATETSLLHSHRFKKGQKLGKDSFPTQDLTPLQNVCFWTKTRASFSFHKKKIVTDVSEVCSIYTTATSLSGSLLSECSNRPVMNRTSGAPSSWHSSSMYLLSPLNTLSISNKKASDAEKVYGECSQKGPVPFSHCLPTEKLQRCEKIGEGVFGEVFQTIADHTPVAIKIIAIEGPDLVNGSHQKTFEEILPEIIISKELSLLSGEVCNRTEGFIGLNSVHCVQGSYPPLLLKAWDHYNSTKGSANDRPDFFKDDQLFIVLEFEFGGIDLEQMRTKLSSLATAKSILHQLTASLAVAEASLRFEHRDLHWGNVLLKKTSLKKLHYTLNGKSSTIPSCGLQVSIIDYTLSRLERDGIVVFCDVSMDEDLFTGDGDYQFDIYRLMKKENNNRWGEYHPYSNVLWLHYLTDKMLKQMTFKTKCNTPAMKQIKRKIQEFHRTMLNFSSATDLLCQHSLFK

Escherichia coli = experiment: Antibacterial activity against Escherichia coli ATCC 35218 at 2 to 256 ug/ml measured after 24 hrs; assay type: functional, organism-based; outline: as §1
[5] = target: Glycogen synthase kinase-3 (Sus scrofa) (UniProt B2LUN4+I6LNT8); experiment: Inhibition of pig GSK3 alpha/beta assessed as residual activity at 16 uM relative to control; assay type: protein assay
Klebsiella pneumoniae = experiment: Antibacterial activity against Klebsiella pneumoniae ATCC 700603 at 2 to 256 ug/ml measured after 24 hrs; assay type: functional, organism-based; outline: as §1
[6] = target: Dual specificity tyrosine-phosphorylation-regulated kinase 1A (Rattus norvegicus) (UniProt Q63470); experiment: Inhibition of rat DYRK1A assessed as residual activity at 16 uM relative to control
[7] = target: CDK9/cyclin T1 (Homo sapiens) (UniProt O60563+P50750); experiment: Inhibition of human CDK9/Cyclin T assessed as residual activity at 16 uM relative to control; assay type: protein-complex assay
Enterococcus faecalis = experiment: Antibacterial activity against Enterococcus faecalis ATCC 29212 at 2 to 256 ug/ml measured after 24 hrs; assay type: functional, organism-based; outline: as §1
U-87 MG = experiment: Cytotoxicity against human U87MG cells up to 100 uM; assay type: functional, cell-based; conditions: U-87MG ATCC
[8] = target: Cyclin-dependent kinase 5/CDK5 activator 1 (Homo sapiens) (UniProt Q00535+Q15078); experiment: Inhibition of human CDK5/p25 assessed as residual activity at 16 uM relative to control; assay type: protein-complex assay
[9] = target: Serine/threonine-protein kinase pim-1 (Homo sapiens) (UniProt P11309); experiment: Inhibition of human Pim1 assessed as residual activity at 16 uM relative to control
[10] = target: Aurora kinase B (Homo sapiens) (UniProt Q96GD4); experiment: Inhibition of human Aurora-B assessed as residual activity at 16 uM relative to control
Chain of Aurora kinase B (Homo sapiens) (Q96GD4 whole entry): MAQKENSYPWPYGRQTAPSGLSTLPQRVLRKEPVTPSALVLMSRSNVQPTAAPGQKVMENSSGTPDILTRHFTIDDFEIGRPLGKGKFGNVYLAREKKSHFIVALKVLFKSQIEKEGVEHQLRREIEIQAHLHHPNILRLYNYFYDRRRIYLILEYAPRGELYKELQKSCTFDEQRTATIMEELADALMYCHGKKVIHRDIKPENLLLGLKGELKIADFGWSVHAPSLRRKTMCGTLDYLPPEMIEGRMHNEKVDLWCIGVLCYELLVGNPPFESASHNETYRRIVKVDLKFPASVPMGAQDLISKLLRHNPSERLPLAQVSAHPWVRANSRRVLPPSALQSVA

Chain of Serine/threonine-protein kinase pim-1 (Homo sapiens) (P11309 whole entry, looked up): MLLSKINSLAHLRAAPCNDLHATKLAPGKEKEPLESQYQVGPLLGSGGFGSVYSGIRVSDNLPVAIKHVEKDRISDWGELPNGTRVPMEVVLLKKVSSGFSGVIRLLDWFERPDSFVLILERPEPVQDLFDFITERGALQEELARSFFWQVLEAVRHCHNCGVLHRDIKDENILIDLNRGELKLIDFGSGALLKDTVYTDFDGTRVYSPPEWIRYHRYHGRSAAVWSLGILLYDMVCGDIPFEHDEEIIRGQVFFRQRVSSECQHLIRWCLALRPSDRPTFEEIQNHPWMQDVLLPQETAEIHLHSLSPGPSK
Chain of Cyclin-dependent kinase 5/CDK5 activator 1 (Homo sapiens) (Q00535 whole entry): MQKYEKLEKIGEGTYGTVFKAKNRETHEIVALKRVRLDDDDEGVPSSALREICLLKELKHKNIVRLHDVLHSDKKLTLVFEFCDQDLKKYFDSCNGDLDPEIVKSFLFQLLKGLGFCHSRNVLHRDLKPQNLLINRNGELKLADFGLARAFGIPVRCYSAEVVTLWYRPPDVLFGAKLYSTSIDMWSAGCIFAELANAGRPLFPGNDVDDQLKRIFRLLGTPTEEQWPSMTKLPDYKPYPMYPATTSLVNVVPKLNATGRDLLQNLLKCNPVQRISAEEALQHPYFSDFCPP
Chain of Cyclin-dependent kinase 5/CDK5 activator 1 (Homo sapiens) (Q15078 99-307 partner limits assumed): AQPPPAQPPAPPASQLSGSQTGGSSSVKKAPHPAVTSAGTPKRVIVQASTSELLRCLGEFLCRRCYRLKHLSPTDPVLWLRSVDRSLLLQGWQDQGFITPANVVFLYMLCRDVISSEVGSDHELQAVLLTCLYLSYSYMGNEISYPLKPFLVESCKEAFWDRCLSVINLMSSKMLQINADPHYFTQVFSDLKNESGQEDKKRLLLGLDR
Chain of Receptor-interacting serine/threonine-protein kinase 3 (Homo sapiens) (Q9Y572 whole entry, looked up): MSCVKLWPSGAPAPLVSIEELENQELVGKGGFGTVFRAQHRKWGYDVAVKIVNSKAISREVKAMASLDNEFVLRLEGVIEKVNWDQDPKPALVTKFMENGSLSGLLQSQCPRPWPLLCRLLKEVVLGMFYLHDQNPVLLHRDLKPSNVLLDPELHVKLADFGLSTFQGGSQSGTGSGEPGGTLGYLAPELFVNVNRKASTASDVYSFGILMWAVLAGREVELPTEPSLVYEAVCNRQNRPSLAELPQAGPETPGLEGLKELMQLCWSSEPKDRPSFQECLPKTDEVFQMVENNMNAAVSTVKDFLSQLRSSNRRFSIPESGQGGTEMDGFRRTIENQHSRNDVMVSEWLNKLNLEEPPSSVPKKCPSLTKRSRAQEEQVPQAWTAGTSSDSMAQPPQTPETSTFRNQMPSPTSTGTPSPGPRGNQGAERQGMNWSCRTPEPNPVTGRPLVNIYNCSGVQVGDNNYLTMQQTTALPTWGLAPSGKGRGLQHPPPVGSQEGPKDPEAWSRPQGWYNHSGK

Activity [1]: > 60%
Activity (Leishmania donovani): > 60%
Activity [2]: > 60%
Activity [3]: > 60%
Activity [4]: > 60%
Activity [5]: > 60%
Activity [6]: > 60%
Activity [7]: > 60%
Activity [8]: > 60%
Activity [9]: > 60%
Activity [10]: > 60%
SMILES: O=C1OC2(C(=O)Nc3ccccc32)C2=C1NCCS2(=O)=O (stereo not drawn)
Activity (Streptococcus pneumoniae): inactive
Activity (HCT-116): inactive
Activity (Pseudomonas aeruginosa): inactive
Activity (Escherichia coli): inactive
Activity (Klebsiella pneumoniae): inactive
Activity (Enterococcus faecalis): inactive
Activity (U-87 MG): inactive
